Test results reported in ChEMBL document CHEMBL2216753, “Novel 1,4-benzoxazine and 1,4-benzodioxine inhibitors of angiogenesis” (Eur J Med Chem, 2012).
Activity calls are given as the source filed them. No cut-off for these calls is given here.

Columns and labels:
[1] = Cytotoxicity against human HMEC1 cells at 100 uM after 3 days by coulter counter method; assay type: cell-based; conditions: hmec-1, 72 h
How it was run: (§1)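 Cells seeded at 10,000 cells per cm2; after 16 h, fresh medium with test compound added. Cells trypsinized and counted with a Coulter counter on day 4 (BAEC, HeLa, MCF-7) or day 7 (HMEC-1). Cytotoxicity (cell death) was judged after 3 days in culture. HMEC-1 grown in EGM-2 with supplements and growth factors.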

[2] = Antimigratory activity against mouse MAEC cell migration at 10 uM after 5 hrs by wound closure assay; assay type: functional
How it was run: (§2)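 Confluent MAEC monolayers wounded with a 1.0-mm wide micropipette tip, then incubated in fresh medium with test compound. Wounds photographed after 5 h and width calculated from digital images. Mean ± SD of 2–4 independent experiments; Student t test, p < 0.05 significant.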

HeLa [3] = experiment: Antiproliferative activity against human HeLa cells after 4 days by coulter counter method; assay type: functional, cell-based; conditions: 96 h
Gallus gallus [4] = species on record: Gallus gallus; experiment: Antiangiogenic activity in chicken embryo chorioallantoic membrane model assessed as inhibition of chorioallantoic membrane vascularization at 100 to 250 nmol/disc after 3 days; assay type: functional, tissue-based
MCF7 [5] = experiment: Cytotoxicity against human MCF7 cells at 100 uM after 3 days by coulter counter method; assay type: cell-based; conditions: mcf7, 72 h; how it was run: as §1
Prothrombin = Prothrombin (Homo sapiens, UniProt P00734); experiment: Inhibition of thrombin
HMEC-1 [6] = experiment: Antiangiogenic activity in human HMEC1 cells assessed as inhibition of tube formation after 4 to 6 hrs by matrigel assay; assay type: functional, cell-based
How it was run: (§3)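 HMEC-1 (60,000 cells) seeded on matrigel (10 mg/mL) after 30 min gelling at 37 °C, in DMEM containing test compound; after 4–6 h cells photographed and tubes scored 0 (none) to 3 (maximal, like untreated control). Mean ± SD of 2–4 independent experiments; Student t test, p < 0.05 significant.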

MAEC [7] = experiment: Antimigratory activity against mouse MAEC cell migration after 5 hrs by wound closure assay; assay type: functional, cell-based; how it was run: as §2
HeLa [8] = experiment: Cytotoxicity against human HeLa cells at 100 uM after 3 days by coulter counter method; assay type: cell-based; conditions: 72 h; how it was run: as §1
Gallus gallus [9] = species on record: Gallus gallus; experiment: Antiangiogenic activity in chicken embryo chorioallantoic membrane model assessed as inhibition of pre-existing mature vessel at 100 to 250 nmol/disc after 3 days; assay type: functional, tissue-based
[10] = Antiproliferative activity against human HMEC1 cells after 7 days by coulter counter method; assay type: functional, cell-based; conditions: HMEC-1, 168 h
[11] = Antiproliferative activity against bovine BAEC cells after 4 days by coulter counter method; assay type: functional, cell-based; conditions: Bos taurus, 96 h
Gallus gallus [12] = species on record: Gallus gallus; experiment: Antiangiogenic activity in chicken embryo chorioallantoic membrane model at 250 nmol/disc after 3 days; assay type: functional, tissue-based
[13] = Cytotoxicity against bovine BAEC cells at 100 uM after 3 days by coulter counter method; assay type: cell-based, Bos taurus; conditions: cattle, 72 h; how it was run: as §1
[14] = (§4) Antimigratory activity against mouse MAEC cell migration at 30 uM after 5 hrs by wound closure assay; assay type: functional; how it was run: as §2
MCF7 [15] = experiment: Antiproliferative activity against human MCF7 cells after 4 days by coulter counter method; assay type: functional, cell-based; conditions: MCF7, 96 h
Gallus gallus [16] = species on record: Gallus gallus; experiment: Antiangiogenic activity in chicken embryo chorioallantoic membrane model assessed as destruction of vessels with bleeding at 20 nmol/disc after 3 days; assay type: functional, tissue-based
HMEC-1 [17] = experiment: Antiangiogenic activity in human HMEC1 cells assessed as inhibition of tube formation at 10 uM after 4 to 6 hrs by matrigel assay; assay type: functional, cell-based; how it was run: as §3
[18] = Antimigratory activity against mouse MAEC cell migration at 3 uM after 5 hrs by wound closure assay; assay type: functional; how it was run: as §2
[19] = Cytotoxicity against human HMEC1 cells at 30 uM after 3 days by coulter counter method; assay type: cell-based; conditions: hmec-1, 72 h; how it was run: as §1
MAEC [20] = experiment: as §4; assay type: functional; how it was run: as §2
MCF7 [21] = experiment: Cytotoxicity against human MCF7 cells at 30 uM after 3 days by coulter counter method; assay type: cell-based; conditions: mcf7, 72 h; how it was run: as §1
HeLa [22] = experiment: Cytotoxicity against human HeLa cells at 30 uM after 3 days by coulter counter method; assay type: cell-based; conditions: 72 h; how it was run: as §1
[23] = Cytotoxicity against bovine BAEC cells at 30 uM after 3 days by coulter counter method; assay type: cell-based, Bos taurus; conditions: cattle, 72 h; how it was run: as §1
HMEC-1 [24] = experiment: Antiangiogenic activity in human HMEC1 cells assessed as inhibition of tube formation at 30 uM after 4 to 6 hrs by matrigel assay; assay type: functional, cell-based; how it was run: as §3
Gallus gallus [25] = species on record: Gallus gallus; experiment: Antiangiogenic activity in chicken embryo chorioallantoic membrane model assessed as degradation of immature existing blood vessels at 40 to 250 nmol/disc after 3 days; assay type: functional, tissue-based

| Ki (Prothrombin) | Structure (SMILES) | Activity [1] | inhibition at 10 µM [2] | IC50 (HeLa [3]) | Activity (MCF7 [5]) | inhibition (MAEC [7]) | Activity (HeLa [8]) | IC50 [10] | IC50 [11] | inhibition (Gallus gallus [12]) | Activity [13] | IC50 (MCF7 [15]) | other results |
| --- | --- | --- | --- | --- | --- | --- | --- | --- | --- | --- | --- | --- | --- |
| 178 nM | CCOC(=O)C(=O)N(Cc1ccccc1)c1ccc2c(c1)OC(COc1ccc(C(=N)N)cc1)CO2 (configuration not stated) | Non-toxic | > 40% | 8 µM | Non-toxic | Dose-dependent effect | Non-toxic | 22 µM | 8.5 µM | Active | Non-toxic | 8.7 µM | inhibition (Gallus gallus [4]): Active; inhibition (HMEC-1 [6]): Dose-dependent effect; Activity (Gallus gallus [9]): inactive; inhibition at 30 µM [14]: > 80% |
| 18 nM | CCOC(=O)C(=O)N(Cc1ccccc1)c1ccc2c(c1)OC[C@H](COc1ccc(C(=N)N)cc1)O2 | Non-toxic | – | 19 µM | Non-toxic | – | Non-toxic | 24 µM | 12 µM | Active | Non-toxic | 9.5 µM | – |
| – | CCOC(=O)CN(Cc1cc(F)cc(F)c1)c1ccc2c(c1)N(C)CC(C)(COc1ccc(C(=N)N)cc1)O2 (configuration not stated) | Toxic | 50% | 4.5 µM | Toxic | Dose-dependent effect | Toxic | 6.7 µM | 4 µM | Active | Toxic | 4.5 µM | Activity (Gallus gallus [16]): Active; inhibition (HMEC-1 [17]): inactive; inhibition at 3 µM [18]: > 40%; Activity [19]: Toxic; inhibition (MAEC [20]): Active; Activity (MCF7 [21]): Toxic; Activity (HeLa [22]): Toxic; Activity [23]: Toxic; inhibition (HMEC-1 [24]): Active; Activity (Gallus gallus [25]): Active |
